Measurements: publication PMC7744356 (European journal of medicinal chemistry, 2020)
Entries after “also recorded” stand apart in the source; their conditions may differ.

How the values were obtained:
Type in all cases: cell-based
N1303K-CFTR [1] = target: T1, N1303K-CFTR (Homo sapiens, UniProt P13569, N1303K); assay: Co-potentiator activity in N1303K-CFTR expressing FRT cell model; settings: for co-potentiator activity (in words) / VMAX: N1303K-CFTR expressing FRT cells; for VMAX: 20 = 100%; for fold more potent than 20: EC50 relative to 20
Outline: (§1)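 FRT cells stably expressing N1303K-CFTR, grown on permeable supports and corrected with 3 μM VX-661 for 18–24 h. Short-circuit current was recorded at 37 °C in HCO3-buffered solutions with a chloride gradient and the basolateral membrane permeabilized with 250 μg/ml amphotericin B. Additions: 20 μM forskolin, 5 μM VX-770, rising test compound concentrations, then 10 μM CFTRinh-172. EC50 and maximal response come from concentration-dependence data (n=3, mean ± S.E.M.), with potency relative to a reference co-potentiator.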

N1303K-CFTR [2] = target: T1, N1303K-CFTR; assay: Short-circuit current in gene-edited 16HBE14o- cells expressing N1303K-CFTR
Outline: (§2)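 Gene-edited 16HBE14o- human bronchial epithelial cells carrying endogenous N1303K or I1234del CFTR were grown on permeable supports. The I1234del cells were corrected with 18 μM VX-661 plus 3 μM VX-445 for 18–24 h. Short-circuit current was measured at 37 °C in Hepes-buffered solutions with a chloride gradient. Additions: 20 μM forskolin, 5 μM VX-770, 10 μM test compound, then 10 μM CFTRinh-172. The CFTRinh-172-inhibitable ΔIsc is compared with the VX-770-alone response (mean ± S.E.M., n=3, unpaired t-test).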

I1234del-CFTR = I1234del-CFTR (Homo sapiens, UniProt P13569, DEL1234-1239); assay: Short-circuit current in gene-edited 16HBE14o- cells expressing I1234del-CFTR; settings: 10 μM 2i
Outline: as §2

R347P-CFTR = R347P-CFTR (Homo sapiens, UniProt P13569, R347P); assay: Short-circuit current in FRT cells expressing R347P-CFTR; settings: 20 μM 2i after 20 μM forskolin and 5 μM VX-770
Outline: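 Permeabilized FRT monolayers stably expressing R347P-CFTR were pre-corrected with 3 μM VX-661 for 18–24 h. Short-circuit current was measured at 37 °C in HCO3-buffered solutions under a chloride gradient, with the basolateral membrane opened using 250 μg/ml amphotericin B. Sequential additions: 20 μM forskolin, 5 μM VX-770, 20 μM test compound, then 10 μM CFTRinh-172.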

N1303K-CFTR [3] = target: T1, N1303K-CFTR; assay: Short-circuit current in FRT cells expressing N1303K-CFTR; settings: N1303K-CFTR EC50
Outline: as §1

Row | Compound | co-potentiator activity (in words) (N1303K-CFTR [1]) | other results
1 | COc1ccc2[nH]c3c(c2c1)CCN[C@@]31CCN2Cc3ccccc3C[C@H]2C1 (racemic) [6b, (+/−)-(2R,11aS)-6’-methoxy-1,2’,3,3’,4,4’,6,9’,11,11a-decahydrospiro[pyrido[1,2-b]isoquinoline-2,1’-pyrido[3,4-b]indole]] | inactive | 
2 | COc1ccc2[nH]c3c(c2c1)CCNC31CCN(Cc2cc(Cl)ccc2[N+](=O)[O-])CC1 [1c, 1-(5-Chloro-2-nitrobenzyl)-6’-methoxy-2’,3’,4’,9’-tetrahydrospiro[piperidine-4,1’-pyrido[3,4-b]indole]] |  | VMAX (N1303K-CFTR [1]): improved Vmax
3 | COc1ccc2[nH]c3c(c2c1)CCNC31CCN(Cc2ccc(Cl)cc2Cl)CC1 [1d, 1-(2,4-Dichlorobenzyl)-6’-methoxy-2’,3’,4’,9’-tetrahydrospiro[piperidine-4,1’-pyrido[3,4-b]indole]] | decreased activity | 
4 | COc1ccc2[nH]c3c(c2c1)CCNC31CCN(Cc2cc(F)cc(Cl)c2)CC1 [1e, 1-(3-Chloro-5-fluorobenzyl)-6’-methoxy-2’,3’,4’,9’-tetrahydrospiro[piperidine-4,1’-pyrido[3,4-b]indole]] | decreased activity | 
5 | COc1ccc2[nH]c3c(c2c1)CCNC31CCN(Cc2ccc(F)c(Cl)c2F)CC1 [1j, 1-(3-Chloro-2,4-difluorobenzyl)-6’-methoxy-2’,3’,4’,9’-tetrahydrospiro[piperidine-4,1’-pyrido[3,4-b]indole]] |  | VMAX (N1303K-CFTR [1]): improved Vmax
6 | COc1ccc2[nH]c3c(c2c1)CCNC31CCN(Cc2ccc(F)cc2F)CC1 [2a, 1-(2,4-Difluorobenzyl)-6’-methoxy-2’,3’,4’,9’-tetrahydrospiro[piperidine-4,1’-pyrido[3,4-b]indole]] | active | 
7 | COc1ccc2[nH]c3c(c2c1)CCNC31CCN(Cc2cc(F)cc(F)c2)CC1 [2c, 1-(3,5-Difluorobenzyl)-6’-methoxy-2’,3’,4’,9’-tetrahydrospiro[piperidine-4,1’-pyrido[3,4-b]indole]] | active | 
8 | COc1ccc2[nH]c3c(c2c1)CCNC31CCN(Cc2c(F)c(F)c(F)c(F)c2F)CC1 [2e, 6’-Methoxy-1-((perfluorophenyl)methyl)-2’,3’,4’,9’-tetrahydrospiro[piperidine-4,1’-pyrido[3,4-b]indole]] | active | 
9 | COc1ccc2[nH]c3c(c2c1)CCNC31CCN(Cc2cc(F)c(F)cc2F)CC1 [2i, 6’-Methoxy-1-(2,4,5-trifluorobenzyl)-2’,3’,4’,9’-tetrahydrospiro[piperidine-4,1’-pyrido[3,4-b]indole]] | most potent | fold greater response than VX-770 alone (N1303K-CFTR [2]; 10 μM 2i): approximately 6 fold; CFTRinh-172-inhibitable short-circuit current response (N1303K-CFTR [2]; 10 μM 2i after 20 μM forskolin and 5 μM VX-770, mean ± S.E.M., n=3): 16.1 ± 0.4 μA/cm^2; fold greater response than VX-770 alone (I1234del-CFTR): ~2 fold; activation of R347P-CFTR (in words) (R347P-CFTR): not activated; fold improvement in potency over the original compound (20) (N1303K-CFTR [3]): ~ 17 fold
10 | COc1ccc2[nH]c3c(c2c1)CCNC31CCNCC1 [3a, 6’-Methoxy-2’,3’,4’,9’-tetrahydrospiro[piperidine-4,1’-pyrido[3,4-b]indole]] | inactive | 
11 | COc1ccc2[nH]c3c(c2c1)CCNC31CCN(CCc2ccccc2)CC1 [3c, 6’-Methoxy-1-phenethyl-2’,3’,4’,9’-tetrahydrospiro[piperidine-4,1’-pyrido[3,4-b]indole]] | greatly reduced activity; also recorded: inactive | 
12 | COc1ccc2[nH]c3c(c2c1)CCNC31CCN(CCCc2ccccc2)CC1 [3d, 6’-Methoxy-1-(3-phenylpropyl)-2’,3’,4’,9’-tetrahydrospiro[piperidine-4,1’-pyrido[3,4-b]indole]] | greatly reduced activity; also recorded: inactive | 
13 | COc1ccc2[nH]c3c(c2c1)CCNC31CCN(Cc2ccco2)CC1 [3e, 1-(Furan-2-ylmethyl)-6’-methoxy-2’,3’,4’,9’-tetrahydrospiro[piperidine-4,1’-pyrido[3,4-b]indole]] | active, but less potent | 
14 | COc1ccc2[nH]c3c(c2c1)CCNC31CCN(Cc2ccccn2)CC1 [3f, 6’-Methoxy-1-(pyridin-2-ylmethyl)-2’,3’,4’,9’-tetrahydrospiro[piperidine-4,1’-pyrido[3,4-b]indole]] | active, but less potent | Emax (N1303K-CFTR [1]; FRT, read-out: VMAX): 107%
15 | COc1ccc2[nH]c3c(c2c1)CCNC31CCN(Cc2cccnc2)CC1 [3g, 6’-Methoxy-1-(pyridin-3-ylmethyl)-2’,3’,4’,9’-tetrahydrospiro[piperidine-4,1’-pyrido[3,4-b]indole]] | active, but less potent | 
16 | COc1ccc2[nH]c3c(c2c1)CCNC31CCCN(Cc2ccc(F)cc2F)CC1 (stereo not drawn) [4a, 1-(2,4-Difluorobenzyl)-6’-methoxy-2’,3’,4’,9’-tetrahydrospiro[azepane-4,1’-pyrido[3,4-b]indole]] | inactive | 
17 | COc1ccc2[nH]c3c(c2c1)CCNC31CCN(Cc2ccc(F)cc2F)C1 (stereo not drawn) [4b, 1’-(2,4-Difluorobenzyl)-6-methoxy-2,3,4,9-tetrahydrospiro[pyrido[3,4-b]indole-1,3’-pyrrolidine]] | inactive; also recorded: abolished activity | 
18 | COc1ccc2[nH]c3c(c2c1)CCNC31CCCN(Cc2ccc(F)cc2F)C1 (stereo not drawn) [4c, 1-(2,4-Difluorobenzyl)-6’-methoxy-2’,3’,4’,9’-tetrahydrospiro[piperidine-3,1’-pyrido[3,4-b]indole]] | inactive; also recorded: abolished activity | 
19 | COc1ccc2[nH]cc(CCNC3CCN(Cc4ccccc4)CC3)c2c1 [4d, 1-Benzyl-N-(2-(5-methoxy-1H-indol-3-yl)ethyl)piperidin-4-amine] | abolished activity | 
20 | Fc1ccc(CN2CCC3(CC2)NCCc2c3[nH]c3ccc(Cl)cc23)c(F)c1 [5c, 6’-Chloro-1-(2,4-difluorobenzyl)-2’,3’,4’,9’-tetrahydrospiro[piperidine-4,1’-pyrido[3,4-b]indole]] | tolerated | fold more potent than 20 (N1303K-CFTR [1]): approximately 4 fold
21 | COc1ccc2c3c([nH]c2c1)C1(CCN(Cc2ccc(F)cc2F)CC1)NCC3 [5d, 1-(2,4-Difluorobenzyl)-7’-methoxy-2’,3’,4’,9’-tetrahydrospiro[piperidine-4,1’-pyrido[3,4-b]indole]] | decreased activity | fold more potent than 20 (N1303K-CFTR [1]): approximately 4 fold
22 | COc1ccc2c(c1)c1c(n2C)C2(CCN(Cc3ccc(F)cc3F)CC2)NCC1 [5e, 1-(2,4-Difluorobenzyl)-6’-methoxy-9’-methyl-2’,3’,4’,9’-tetrahydrospiro[piperidine-4,1’-pyrido[3,4-b]indole]] | inactive; also recorded: inactivity | 
